Reference: ChEMBL document CHEMBL3244196, “Synthesis and analgetic activity of 1,2,3,4,5,6-hexahydro-1,6-methano-3-benzozocines” (J Med Chem, 1978)
The source made the active and inactive calls. The rule behind the calls is not given here.

Assays:
Mus musculus [1] = species on record: Mus musculus; assay: Analgesic activity in mouse by Eddy hot-plate method; format: functional
Rhesus monkey [2] = assay: Toxicity in rhesus monkey assessed as physical drug dependence liability at 2 to 8 mg/kg by single dose suppression analysis; format: organism-based, Macaca mulatta; design: dose 2-8 mg/kg; conditions: in vivo
How it was run: (§1)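 Rhesus monkeys addicted to morphine; single-dose suppression study scoring whether the test dose supports morphine dependence, i.e. suppresses withdrawal signs. Dose range 2-4 or 2-8 mg/kg, as given in each line.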

Mus musculus [3] = assay: Analgesic activity in sc dosed mouse by Eddy hot-plate method; format: functional
Rhesus monkey [4] = assay: Psychotomimetic activity in morphine-dependent nonwithdrawn rhesus monkey assessed as antagonist activity by measuring precipitation of withdrawal symptoms at 2 to 8 mg/kg; format: organism-based, Macaca mulatta; design: dose 2-8 mg/kg; conditions: in vivo
Rhesus monkey [5] = assay: Toxicity in rhesus monkey assessed as physical drug dependence liability at 2 to 4 mg/kg by single dose suppression analysis; format: organism-based, Macaca mulatta; design: dose 2-4 mg/kg; conditions: in vivo; how it was run: as §1
Rhesus monkey [6] = assay: Psychotomimetic activity in morphine-dependent nonwithdrawn rhesus monkey assessed as antagonist activity by measuring precipitation of withdrawal symptoms at 2 to 4 mg/kg; format: organism-based, Macaca mulatta; design: dose 2-4 mg/kg; conditions: in vivo

`c1ccc(CCN2CCC3CC(C2)c2ccccc23)cc1` (configuration not stated) showed an ED50 (Mus musculus [1]) of 8.8 mg/kg.

With `CN1CCC2CC1Cc1ccccc12` (configuration not stated) the ED50 (Mus musculus [1]) was 11.2 mg/kg.

With `c1ccc2c(c1)C1CCNCC2C1` (configuration not stated) the ED50 (Mus musculus [1]) was 4.9 mg/kg, the Activity (Rhesus monkey [2]) was “Non-toxic” and the ED50 (Mus musculus [3]) was 6.1 mg/kg. For the same compound, the Activity (Rhesus monkey [4]) was “Non-toxic”.

With `CN1CCC2CC(C1)c1ccccc12` (configuration not stated) the ED50 (Mus musculus [1]) was 4.2 mg/kg, the ED50 (Mus musculus [3]) was 8.2 mg/kg and the Activity (Rhesus monkey [5]) was “Non-toxic”. For the same compound, the Activity (Rhesus monkey [6]) was “Non-toxic”.

Compound `CCCN1CCC2CC(C1)c1ccccc12` (configuration not stated) has an ED50 (Mus musculus [1]) of 16.2 mg/kg.

Work on `CN1CC[C@@H]2CC1Cc1ccc(O)cc12` yielded an ED50 (Mus musculus [1]) of 4.5 mg/kg.

Compound `CN1CC[C@]23c4c5ccc(O)c4O[C@H]2[C@@H](O)C=C[C@H]3[C@H]1C5` [MORPHINE] has an ED50 (Mus musculus [1]) of 1.2 mg/kg.

In the case of `C=CCN1CCC2CC(C1)c1ccccc12` (configuration not stated), the ED50 (Mus musculus [1]) was 19.4 mg/kg.

Work on `CC1CCN(C)CCc2ccc(O)cc21` (configuration not stated) yielded an ED50 (Mus musculus [1]) of 12.5 mg/kg.

`COc1ccc2c3c1O[C@H]1[C@@H](O)C=C[C@H]4[C@@H](C2)N(C)CC[C@@]341` [CODEINE] showed an ED50 (Mus musculus [1]) of 7.5 mg/kg.

`CC(C)=CCN1CCC2CC(C1)c1ccccc12` (configuration not stated) was tested, and the ED50 (Mus musculus [1]) was “inactive”.
